Results on 17 compounds are retold here after ChEMBL document CHEMBL1921681, “Difluoromethylbenzoxazole pyrimidine thioether derivatives: a novel class of potent non-nucleoside HIV-1 reverse transcriptase inhibitors” (J Med Chem, 2011).

For data set [1], the system named is Human immunodeficiency virus 1. The data set can be described thus: Antiviral activity against Human immunodeficiency virus 1 HXB2 harboring reverse transcriptase K103N and Y181C mutant infected in human MT4 cells stably transformed with HIV1 LTR-EGFP after 3 days by fluorescence microscopic analysis. The format is functional, organism-based. Conditions: Human immunodeficiency virus 1, HXB2, MT4, 72 h.

A short description of data set [2]: Cytotoxicity against mock infected human MT4 cells after 3 days by EGFP fluorescence microscopic analysis. The format is cell-based. The method in brief:
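Mock-infected MT4 cells stably carrying a CMV-EGFP reporter, seeded at 150 000 cells/mL and cultured with or without serial compound concentrations. MT4 cells kept in RPMI 1640 with 10% heat-inactivated FCS, 2 mM L-glutamine, 0.1% NaHCO3, gentamicin and G418, at 37 °C under 5% CO2. After 3 days, proliferation was read as EGFP fluorescence, giving CC50.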

A short description of data set [3]: Selectivity ratio of CC50 for mock-infected human MT4 cells to EC50 for Human immunodeficiency virus 1 3B infected in human MT4 cells. Conditions: read-out: Ratio CC50/EC50. Type of data set: ADME, cell-based. The method in brief: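 Ratio of two values run in parallel. CC50 came from mock-infected CMV-EGFP MT4 cells (150 000 cells/mL, 3 days, EGFP fluorescence). EC50 came from MT4-LTR-EGFP cells (150 000 cells/mL) infected with HIV-1 IIIB at MOI 0.01 with or without inhibitor, with replication read as EGFP fluorescence after 3 days. SI = CC50/EC50.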

Data set [4] has as its system Human immunodeficiency virus 1. Put plainly: Selectivity ratio of EC50 for Human immunodeficiency virus 1 HXB2 harboring reverse transcriptase K103N and Y181C mutant infected in human MT4 cells to EC50 for Human immunodeficiency virus 1 3B infected in human MT4 cells. Type of data set: functional.
Data set [5] relates to Human immunodeficiency virus 1. Put plainly: Antiviral activity against Human immunodeficiency virus 1 3B infected in human MT4 cells stably transformed with HIV1 LTR-EGFP after 3 days by fluorescence microscopic analysis. Type of data set: functional, organism-based. Particulars: MT4, 72 h. The method in brief:
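MT4 cells carrying an HIV LTR-EGFP reporter (150 000 cells/mL) infected with HIV-1 IIIB at MOI 0.01, with or without graded inhibitor concentrations. After 3 days, replication read as EGFP fluorescence and expressed as EC50. Cell line maintained in RPMI 1640 with 10% heat-inactivated FCS, 2 mM L-glutamine, gentamicin, G418, at 37 °C, 5% CO2.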

The nature of data set [6]: Dissociation constant, pKa of the compound. Type of data set: physicochemical.
Data set [7] is described as follows: Aqueous solubility of the compound. The format is physicochemical. Particulars: buffer.
The nature of data set [8]: Lipophilicity, log D of the compound. Conditions: octanol/water. The format is physicochemical.
Data set [9] can be described thus: Apparent permeability of the compound across human Caco2 cells. Conditions: Caco-2. The format is ADME, cell-based. A general note: Caco-2 monolayers are a common model of the intestinal barrier.
Data set [10] can be described thus: Metabolic stability of the compound in human liver microsomes after 15 mins. Type of data set: ADME, Microsome. Particulars: read-out: Stability. Background: Liver microsomes are vesicles of endoplasmic reticulum, rich in cytochrome P450 enzymes.
For the next data set, the target named is Cytochrome P450 3A4 (Homo sapiens, UniProt P08684). The data set can be described thus: Inhibition of CYP3A4. The format is ADME.
Cytochrome P450 3A4, sequence (P08684 whole entry): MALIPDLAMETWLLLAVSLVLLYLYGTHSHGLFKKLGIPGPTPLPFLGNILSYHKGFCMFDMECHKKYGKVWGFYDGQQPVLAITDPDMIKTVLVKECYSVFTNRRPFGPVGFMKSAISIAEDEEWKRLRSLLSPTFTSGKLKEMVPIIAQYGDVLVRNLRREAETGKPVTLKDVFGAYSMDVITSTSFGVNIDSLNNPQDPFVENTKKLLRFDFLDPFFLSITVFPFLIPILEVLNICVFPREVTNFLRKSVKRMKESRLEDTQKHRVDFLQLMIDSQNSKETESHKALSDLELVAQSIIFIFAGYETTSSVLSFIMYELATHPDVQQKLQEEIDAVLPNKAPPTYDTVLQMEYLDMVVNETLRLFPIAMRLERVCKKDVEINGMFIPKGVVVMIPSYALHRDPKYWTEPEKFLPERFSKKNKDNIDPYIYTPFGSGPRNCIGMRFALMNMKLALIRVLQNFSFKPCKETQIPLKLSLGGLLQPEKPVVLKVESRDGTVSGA
In a further data set the target is Cytochrome P450 2C9 (Homo sapiens, UniProt P11712). The data set can be described thus: Inhibition of CYP2C9. Type of data set: ADME.
Cytochrome P450 2C9, sequence (P11712 whole entry): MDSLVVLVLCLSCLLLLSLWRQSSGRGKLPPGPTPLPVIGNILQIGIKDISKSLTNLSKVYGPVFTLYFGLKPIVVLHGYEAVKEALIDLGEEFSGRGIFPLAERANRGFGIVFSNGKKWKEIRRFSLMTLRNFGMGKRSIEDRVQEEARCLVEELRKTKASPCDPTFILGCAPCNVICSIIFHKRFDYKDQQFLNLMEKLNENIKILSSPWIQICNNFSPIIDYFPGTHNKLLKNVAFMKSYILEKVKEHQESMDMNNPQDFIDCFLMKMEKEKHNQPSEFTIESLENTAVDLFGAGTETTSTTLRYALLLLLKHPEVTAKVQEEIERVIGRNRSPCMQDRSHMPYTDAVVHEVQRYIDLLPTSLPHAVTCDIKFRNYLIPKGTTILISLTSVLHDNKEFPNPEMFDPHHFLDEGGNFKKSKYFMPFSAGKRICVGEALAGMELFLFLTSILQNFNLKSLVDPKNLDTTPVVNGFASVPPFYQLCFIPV
Another data set addresses Cytochrome P450 2D6 (Homo sapiens, UniProt P10635). Put plainly: Inhibition of CYP2D6. Type of data set: ADME.

Values after ≈ are worked out from the molar mass of the structure shown.

Cytochrome P450 2D6, sequence (P10635 whole entry): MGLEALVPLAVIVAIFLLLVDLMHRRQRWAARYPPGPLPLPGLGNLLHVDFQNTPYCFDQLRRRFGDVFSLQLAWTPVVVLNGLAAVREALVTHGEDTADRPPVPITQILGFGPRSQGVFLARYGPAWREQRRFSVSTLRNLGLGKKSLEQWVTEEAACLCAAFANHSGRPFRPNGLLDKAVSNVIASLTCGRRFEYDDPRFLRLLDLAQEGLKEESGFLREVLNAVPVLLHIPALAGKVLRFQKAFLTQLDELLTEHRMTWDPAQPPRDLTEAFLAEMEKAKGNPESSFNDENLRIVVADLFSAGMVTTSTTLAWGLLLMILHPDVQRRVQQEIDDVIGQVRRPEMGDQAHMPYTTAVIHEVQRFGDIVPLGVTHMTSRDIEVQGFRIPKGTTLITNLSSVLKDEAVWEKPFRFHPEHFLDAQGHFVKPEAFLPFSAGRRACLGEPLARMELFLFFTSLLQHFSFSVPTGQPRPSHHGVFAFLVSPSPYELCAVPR

Take `Cc1ccnc(SC(F)(F)c2nc3cccc(Cl)c3o2)n1`: the values for the EC50 in data set [1] and in data set [5] were 60 µM and 0.14 µM, respectively. In data set [2], this compound registered a CC50 at 72 h of more than 98.4 µM. For the same compound, the selectivity ratio in [3] was more than 700. In addition, the “Ratio EC50” value in data set [4] was 30.

On to `CCc1ccnc(SC(F)(F)c2nc3ccccc3o2)n1`, for which the results for the EC50 in data set [1] and in [5] were 57 µM and 0.0064 µM, respectively. Further, the CC50 at 72 h in data set [2] was more than 98 µM. For the same compound, the selectivity ratio in data set [3] is more than 15000.

Regarding `Cc1ccnc(SC(F)(F)c2nc3c(Cl)cccc3o2)n1`, the results for the EC50 in data set [1] and in [5] were 79 µM and 0.098 µM, respectively. Moreover, the CC50 at 72 h in data set [2] was more than 98.4 µM. Further, the selectivity ratio in data set [3] was more than 1000. In data set [4], the “Ratio EC50” value was determined as 30.

In data set [5], `c1cnc(SCc2nc3ccccc3o2)nc1` returned a 50% effective concentration (EC50) of 35.3 µM.

`Cc1cccc2oc(C(F)(F)Sc3nccc(N)n3)nc12`: the EC50 in [1] is more than 20 µM; in data set [5], 0.83 µM. For the same compound, half-maximal cytotoxicity in [2] (CC50 at 72 h) was put at 20 µM. The selectivity ratio in [3] is 24.

On to `Nc1ccnc(SC(F)(F)c2nc3c(Cl)cccc3o2)n1`, for which the EC50 in [1] and in data set [5] was more than 28 µM each time. Moreover, it took 28.8 µM to reach half-maximal cytotoxicity in data set [2] (CC50 at 72 h). In data set [3], the selectivity ratio was less than 1. In addition, the “Ratio EC50” value in data set [4] is 30.

On to `Nc1ccnc(SC(F)(F)c2nc3ccccc3o2)n1`, for which the results for the concentration for a half-maximal effect (EC50) in data set [1] and in data set [5] were more than 33 µM and 0.26 µM, respectively. This compound returned a CC50 at 72 h in data set [2] of 33.5 µM. In addition, in [3], the selectivity ratio amounted to 129.

As to `Cc1ccnc(SC(F)(F)c2nc3c(C)cccc3o2)n1`, the figures for the 50% effective concentration (EC50) in [1] and in data set [5] were more than 98.4 µM and 0.17 µM, respectively. Also, in data set [2], the 50% cytotoxic concentration (CC50) at 72 h was more than 98.4 µM. The selectivity ratio in data set [3] is more than 570.

Regarding `Cc1cc(C)nc(SC(F)(F)c2nc3ccccc3o2)n1`, the concentration giving a half-maximal response (EC50) came out at 77.2 µM in data set [1] and 0.95 µM in data set [5]. Besides, the CC50 at 72 h in data set [2] is more than 98.4 µM. The selectivity ratio in [3] is more than 100. In addition, the pKa in [6] worked out at 1.3.

Take `CC(=O)Nc1ccnc(SC(F)(F)c2nc3ccccc3o2)n1`: the EC50 is more than 98.4 µM in data set [1] and 43.3 µM in data set [5]. In data set [2], this compound returned a 50% cytotoxic concentration (CC50) at 72 h of more than 98.4 µM. Besides, the selectivity ratio in [3] is more than 2.3.

As for `COCc1ccnc(SC(F)(F)c2nc3ccccc3o2)n1`, the EC50 in data set [1] is more than 98.4 µM; in data set [5], 0.66 µM. In data set [2], the half-maximal cytotoxic concentration (CC50) at 72 h is more than 98.4 µM. Moreover, the selectivity ratio in [3] is more than 142.

For `Cc1ccnc(SC(F)(F)c2nc3ccccc3o2)n1`, the concentration for a half-maximal effect (EC50) in [1] turned out to be 67 µM; in data set [5], 0.11 µM. Besides, the CC50 at 72 h in data set [2] was more than 100 µM. Also, the selectivity ratio in [3] was more than 800. Also, the solubility in [7] worked out at 200 µM (≈ 58.7 µg/mL). The same compound came in with a log distribution coefficient (logD) in [8] of 3.9. Moreover, the pKa in [6] was 3.6. The apparent permeability coefficient (Papp) in [9] came out at 34.6 ×10⁻⁶ cm/s. The remaining at 0.25 h in [10] came out at 90%. The “inhibition (INH)” value against Cytochrome P450 3A4, on Cytochrome P450 2C9 and on Cytochrome P450 2D6 was less than 30% each time.

As to `Cc1ccnc(S(=O)(=O)C(F)(F)c2nc3ccccc3o2)n1`, the EC50 is more than 61 µM in [1] and 7.9 µM in data set [5]. This compound also showed a CC50 at 72 h in data set [2] of 61 µM. Further, in data set [3], the selectivity ratio stood at 8.

`CC(C)c1ccnc(SC(F)(F)c2nc3ccccc3o2)n1`: the EC50 is more than 98.4 µM in [1] and 0.13 µM in data set [5]. In [2], this compound yielded a CC50 at 72 h of more than 98.4 µM. In addition, the selectivity ratio in data set [3] is more than 774.

Turning to `FC(F)(Sc1nccc(C2CC2)n1)c1nc2ccccc2o1`, the EC50 came out at 67.9 µM in [1] and 0.16 µM in data set [5]. The compound further came in with a 50% cytotoxic concentration (CC50) at 72 h in [2] of 77.5 µM. The selectivity ratio in data set [3] was found to be 484.

Turning to `Cc1ccnc(SC(F)(F)c2nc3cccc(C)c3o2)n1`, the values for the EC50 in [1] and in data set [5] were 55.4 µM and 0.2 µM, respectively. Moreover, in data set [2], the CC50 at 72 h is more than 98.4 µM. The selectivity ratio in [3] is more than 490.

In turn, `FC(F)(Sc1ncccn1)c1nc2ccccc2o1` had an EC50 in data set [5] of 3.14 µM.

A word on the EC50: it is the concentration needed to bring the measured effect to its halfway point. What is called CC50 is the concentration at which the toxic effect on the cells reaches its halfway point. A high value points to lower toxicity to the cells. For orientation: pKa means the pH at which an ionisable group is half protonated. A lower pKa goes with a stronger acid or weaker base. Broadly, the solubility is how much of the substance goes into solution per volume. The low end stands for a poorly soluble substance, the high end for a readily soluble substance. As usually defined, the logD is lipophilicity at a set pH, counting ionised and neutral species. A low value points to lower lipophilicity. One may read the Papp as a coefficient for how fast a substance crosses the barrier.
